PAFAH2 inh: PAFAH2 enzyme inhibitors, primary screen, biochemical, fluorescence polarization, human; inhibition, % at 3.39 µM; AID 492956, 2010; Platelet-activating factor acetylhydrolase 2, cytoplasmic (Homo sapiens), Q99487; 340,000 compounds, 0.99% hits; recombinant PAFAH2, FP-rhodamine activity probe;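 active means inhibition above the mean over all tested compounds plus 3 SD, cut at about 30% in these data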;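 further: inhibitors block probe labeling of enzyme so polarization drops; 0% = enzyme with DMSO and 100% = wells lacking PAFAH2 protein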
pPAFAH FP inh: pPAFAH enzyme inhibitors, primary screen, biochemical, fluorescence polarization, human; Platelet-activating factor acetylhydrolase (Homo sapiens), Q13093; AID 463082, 2010; inhibition, % at 3.39 µM; recombinant pPAFAH, FP-rhodamine probe fluorescence polarization; 330,000 compounds, 1.5% hits;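 active means inhibition above the mean inhibition across the screen plus 3 SD, cut at about 25% in these data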;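 further: inhibitors block binding of the rhodamine activity-based probe so polarization drops; 0% = enzyme with DMSO and 100% = wells lacking pPAFAH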
Target sequence (Q13093 whole entry, looked up): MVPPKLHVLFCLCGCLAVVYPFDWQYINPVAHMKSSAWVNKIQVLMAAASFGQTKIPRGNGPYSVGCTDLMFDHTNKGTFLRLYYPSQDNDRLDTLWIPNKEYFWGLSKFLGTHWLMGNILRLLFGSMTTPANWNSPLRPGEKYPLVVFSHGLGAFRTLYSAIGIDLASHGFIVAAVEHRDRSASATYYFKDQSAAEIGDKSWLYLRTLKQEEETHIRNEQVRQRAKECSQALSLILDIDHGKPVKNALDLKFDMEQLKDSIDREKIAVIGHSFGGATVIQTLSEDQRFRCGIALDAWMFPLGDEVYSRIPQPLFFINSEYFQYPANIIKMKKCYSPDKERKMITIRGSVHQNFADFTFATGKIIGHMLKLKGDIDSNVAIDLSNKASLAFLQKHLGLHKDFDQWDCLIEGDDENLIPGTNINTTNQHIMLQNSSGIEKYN
PAFAH1B2 FP inh: PAFAH1B2 enzyme inhibitors, primary screen, biochemical, fluorescence polarization, human | inhibition, % at 3.39 µM | Platelet-activating factor acetylhydrolase IB subunit alpha2 (Homo sapiens), P68402 | AID 492953, 2010 | recombinant PAFAH1B2, FP-rhodamine activity probe | 340,000 compounds, 1.2% hits;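 active means inhibition above the mean of all tested compounds plus 3 SD, cut at about 24% in these data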;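 further: 0% = enzyme with DMSO and 100% = wells lacking PAFAH1B2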
IMP-1 inhibitor: IMP-1 metallo-beta-lactamase inhibitors, primary screen, biochemical, epi-absorbance readout, Pseudomonas aeruginosa enzyme; purified IMP-1, nitrocefin hydrolysis, epi-absorbance fluorescence; 290,000 compounds, 0.45% hits; AID 1556, 2009; metallo-beta-lactamase IMP-1 (Pseudomonas aeruginosa); inhibition, % at 5.6 µM;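 active means inhibition above the mean plus 3 SD of all compounds in the same screening run, cut at about 4.5% in these data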;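 further: 0% = IMP-1 with DMSO and 100% = DMSO wells lacking enzyme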
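System: Purified IMP-1 | Read-out basis: Percent enzyme inhibition | Controls: IMP-1 with DMSO as 0%, enzyme-free DMSO as 100% | Replicates: One well per compound | Doses: 5.6 µM nominal single concentration | Detection: Epi-absorbance fluorescence, 480 nm excitation, 530 nm emission | Incubation: 25 °C, 15 min preincubation, 25 min reaction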
VIM-2 inh: VIM-2 metallo-beta-lactamase inhibitors, primary screen, biochemical, epi-absorbance readout, Pseudomonas aeruginosa enzyme. inhibition, % at 5.6 µM. AID 1527, 2009. 290,000 compounds, 0.89% hits. purified VIM-2, nitrocefin hydrolysis, epi-absorbance fluorescence;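 active means inhibition above the mean of all tested compounds plus 3 SD, cutoff set per screening run, cut at about 7.5% in these data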;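 further: red hydrolysis product quenches plate fluorescence so inhibitors raise well fluorescence; 0% = enzyme with DMSO and 100% = DMSO without enzyme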
PAFAH1B3 inh: PAFAH1B3 enzyme inhibitors, primary screen, biochemical, fluorescence polarization, human | recombinant PAFAH1B3, FP-rhodamine probe | 340,000 compounds, 0.28% hits | inhibition, % at 3.39 µM | AID 492972, 2010;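 active means inhibition above the screen-wide average of all tested compounds plus 3 SD, cut at about 25% in these data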;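 further: 0% = enzyme with DMSO only and 100% = wells lacking PAFAH1B3 protein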
* hit, by the source's call; . = no result given. Only some compounds are listed: those with a hit (about 3.6% of all), similar ones and a draw of the others.

SMILES | PAFAH2 inh | pPAFAH FP inh | PAFAH1B2 FP inh | IMP-1 inhibitor | VIM-2 inh | PAFAH1B3 inh
COc1ccccc1N1CCN(C(=O)c2ccc(COc3cccc4c3OC(C)(C)C4)cc2)CC1 | 2 | -4 | 5 | . | . | 2
COc1ccc(S(=O)(=O)N2CCC(C(N)=O)CC2)cc1C(=O)N1CCCCCC1 | -8 | -3 | -4 | -1 | -1 | 7
CC(C)(C)NC(=S)N/N=C/c1cc(Br)c(O)c(Br)c1 | 6 | 34* | 17 | -3 | 0 | 8
Cc1ccccc1CN1CCN(Cc2cc3ccccc3o2)CC1CCO (configuration not stated) | -1 | 1 | 0 | -3 | -3 | 5
COCCNC(=S)Nc1ccc(Cl)c(Cl)c1 | 10 | 1 | 3 | -2 | -1 | 1
O=C(N/N=C/c1cc(Br)c(O)c(Br)c1)C1CC1 | -8 | 14 | 9 | -3 | -3 | 0
CCCCCC(=O)NC(=S)Nc1ccccc1C(=O)OC | -4 | 4 | 2 | -1 | -2 | 3
O=C(O)CCc1c(C(=O)O)[nH]c2ccccc12 | -4 | 5 | 2 | -2 | -2 | 5
CN(C)/C(=N\S(=O)(=O)c1ccc(Br)cc1)c1ccccc1 | -8 | 2 | 8 | -2 | -3 | 8
Cc1ccc(/C(N)=N/OC(=O)Cc2ccccc2)cc1 | 5 | -3 | 1 | -1 | -2 | 7
CCOc1ccc(C=NNC(=O)c2cccc3ccccc23)cc1OCC | 4 | . | 0 | . | . | 7
COc1ccc(-c2nn(C)c(=O)c3ccccc23)cc1CNC(=O)c1ccco1 | -7 | 0 | 2 | 0 | 8.9* | 7
O=c1[nH]c2ccc(S(=O)(=O)N3CCC(Cc4ccccc4)CC3)cc2o1 | 4 | 14 | 29* | -1 | -3 | 0
COc1ccc(NC(=S)Nc2ccc3nsnc3c2)cc1 | 41* | 18 | 23 | -1 | -3 | 66*
N#C/C(=N\Nc1ccc(Cl)cc1)C(=O)c1ccccc1 | 25 | 27* | 4 | 0 | 2 | -3
Cc1noc(/C=C/N(C)C)c1S(=O)(=O)N1CCCC(C(=O)NCCC2=CCCCC2)C1 (configuration not stated) | -2 | 25* | 20 | -4 | -3 | 2
COC(=O)c1cccnc1NC(=S)NNC(=O)c1ccccc1 | -9 | -1 | 5 | 11* | -6 | 4
Cc1ccc(SCc2[nH]nc3c2C2(CCSCC2)C(C#N)=C(N)O3)cc1 | 1 | 2 | 38* | -1 | -7 | -6
CSc1ccc(CN2CCN(CC=C(C)C)C(CCO)C2)cc1 (configuration not stated) | -5 | 25* | -1 | -3 | -3 | 10
Cc1nc(CCNC(=O)CC2C(=O)NCCN2Cc2ccccc2)sc1C (configuration not stated) | 2 | 1 | -1 | 5.0* | -1 | -1
C=CCn1c(-c2sccc2C)n[nH]c1=S | -5 | -6 | 4 | -4 | 8.8* | 8
CCc1ccccc1NC(=O)c1ccc2c(O)c(S(=O)(=O)c3ccc(OC)cc3)c(=O)[nH]c2c1 | 3 | -1 | 2 | -1 | 1 | -1
COc1cc(SC)ccc1C(=O)OCC(=O)NC(=O)NC(C)C | 18 | 4 | 3 | -3 | -3 | 9
O=C(Nc1nc2ccccc2s1)Nc1ccc([N+](=O)[O-])cc1Cl | . | -4 | . | -1 | -1 | .
C=CCOc1c(Cl)cc(CNc2ccc(N(C)C)cc2)cc1OC | 11 | 25* | 4 | -2 | 1 | 7
COc1ccc(NS(=O)(=O)c2ccc(NC(=O)c3ccccn3)cc2)cc1 | 5 | 6 | 0 | . | . | 1

High-throughput results as filed in PubChem.
